Screens as filed in PubChem BioAssay.
Most compounds without a hit are left out; they make up all but 1.6% or so of the library.
UHRF1 binding: UHRF1 methylated DNA binding inhibitors, primary screen, counter-screen for MBD2 inhibitor project, biochemical, TR-FRET, human UHRF1, single concentration | 370,000 compounds, 0.75% hits | UHRF1 binding to methylated oligo | E3 ubiquitin-protein ligase UHRF1 (Homo sapiens), Q96T88 | inhibition, % at 4.4 µM | AID 687016, 2013; in the data active means inhibition above about 21%;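 further: UHRF1 SRA domain binding a hemimethylated CpG hairpin DNA probe; 0% = median of test compound wells and 100% = reference inhibitor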
TDP2 absorb: human TDP2 enzyme inhibitors, primary screen, biochemical, epi absorbance, recombinant enzyme. Tyrosyl-DNA phosphodiesterase 2 (Homo sapiens), O95551. T5PNP hydrolysis, p-nitrophenol absorbance 415 nm. inhibition, % at 12.8 µM. 370,000 compounds, 0.34% hits. AID 720702, 2013;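 active means inhibition above the mean of all tested compounds plus 3 SD, set per campaign, cut at about 25% in these data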;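 further: 0% = DMSO with enzyme and 100% = buffer with substrate but no TDP2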
Target sequence (O95551 whole entry, looked up): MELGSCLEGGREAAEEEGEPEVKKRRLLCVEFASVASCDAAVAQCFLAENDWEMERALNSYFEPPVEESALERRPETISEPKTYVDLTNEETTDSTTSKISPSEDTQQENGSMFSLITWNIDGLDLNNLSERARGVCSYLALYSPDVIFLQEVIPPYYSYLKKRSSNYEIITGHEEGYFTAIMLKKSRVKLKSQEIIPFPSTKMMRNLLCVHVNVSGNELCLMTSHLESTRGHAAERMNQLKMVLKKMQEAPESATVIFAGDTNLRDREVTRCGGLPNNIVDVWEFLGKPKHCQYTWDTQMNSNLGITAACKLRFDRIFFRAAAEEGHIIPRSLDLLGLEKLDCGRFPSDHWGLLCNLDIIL
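Test system: human TDP2 enzyme; Input: 120 nM TDP2 per well; Buffer or medium: Mg2+-containing Tris-HCl buffer, pH 7.5; Reagent: 5 mM T5PNP; Dosing: 12.8 µM single point, 1% DMSO; Incubation: reaction 2 h, 37 °C; Detection: p-Nitrophenol epi absorbance; Read-out: % inhibition relative to enzyme-containing and enzyme-free wells; Replicates: single well per compound.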
MBD2 DNA inh: inhibitors of MBD2 binding to methylated DNA, primary screen, biochemical, TR-FRET, DNA-binding domain, human; Methyl-CpG-binding domain protein 2 (Homo sapiens), Q9UBB5; MBD2 binding to methylated oligonucleotide; inhibition, % at 4.4 µM; 370,000 compounds, 0.31% hits; in the data active means inhibition above about 13%
LEDGF integ inh: blockers of LEDGF/p75-dependent integrase strand transfer – biochemical, TR-FRET, high throughput, primary screen | AID 743269, 2014 | inhibition, % at 3.7 µM | 370,000 compounds, 0.64% hits | TR-FRET IN-LEDGF/p75 DNA integration, Eu/Cy5 | HIV-1 integrase (with human LEDGF/p75);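 active means inhibition above the screen-wide mean plus 3 SD, cut at about 13% in these data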;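 further: signal is the Cy5 over europium emission ratio at 671 and 618 nm; 0% = plate median of compound wells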
Active calls of the source: *.

SMILES	UHRF1 binding	TDP2 absorb	MBD2 DNA inh	LEDGF integ inh
CC(=O)Nc1ccc(S(=O)(=O)N2CCN(C(=O)C3COc4ccccc4O3)CC2)cc1 (stereo not given)	0.9	-2.1	0.4	4.1
N=c1n(CCCOc2ccccc2Cl)c2ccccc2n1CC(N)=O	24.7*	-11.7	-2.6	3.4
COc1cccc(C(=O)NN2CC(O)=C(c3nc4ccccc4s3)C2=N)c1	-3.6	-6.8	4.0	1.8
C=C(C)C(=O)Nc1cccc(C2=NOC3(C2)C[C@H](C(N)=O)N(C(=O)c2ccccc2)C3)c1 (stereo not given in full)	25.9*	-7.0	8.8	1.3
CCOC(=O)C1CCN(C(=O)CSc2nccc(C)n2)CC1	64.5*	-4.3	-4.2	-3.8
CCCCOCCCNC(=O)C[C@H]1C[C@@]2(C(=O)OC)C(=C[C@H](C3CCCC3)O[C@@H]2C)N(Cc2ccc(Cl)cc2Cl)C1=O	-0.6	-5.6	-2.3	-2.0
CCOc1cc(NCCN2CCOCC2)c([N+](=O)[O-])cc1OCC	24.1*	5.7	-21.6	0.6
COc1ccccc1CNC(=O)c1ccc(CS(=O)(=O)c2ccccc2C)o1	8.7	1.6	-5.2	-2.8
COc1ccc(S(=O)(=O)Nc2ccc3c(c2)C(=O)N([C@@H](C)CO)C[C@@H](C)[C@H](CN(C)C(=O)CCCN(C)C)OCCCC[C@H](C)O3)cc1	29.0*	-1.3	-4.5	-1.9
CN(CC#CC1(O)c2ccccc2-c2ccccc21)Cc1ccccc1	22.8*	6.9	10.1	2.5
COc1ccc(S(=O)(=O)N(C)c2ccc(C(=O)Nc3c(C)n(C)n(-c4ccccc4)c3=O)cc2)cc1	0.5	-8.0	0.5	-2.7
N#Cc1ccc(CSc2nnc(NC(=O)CCc3nc4ccccc4c(=O)[nH]3)s2)cc1	-3.3	10.4	-5.7	-0.9
CCOC(=O)Cn1c(C(C)=O)nc2ccccc21	-1.2	-3.4	-5.8	-0.9
CC(C)C[C@@H]1COc2cc(NC3CC3)ccc2S(=O)(=O)N1	20.8*	1.7	9.6	3.6
Cc1ccc(NC(=O)COC(=O)C2COc3ccccc3O2)cc1S(=O)(=O)N1CCOCC1 (stereo not given)	-0.7	-12.9	-1.6	-0.5
CCc1cc(SC#N)cc(C)c1NC(=O)CCl	2.4	-9.6	-1.2	-12.7
CCOC(=O)C1=NN(C(=O)Nc2ccc(OC)cc2)C2C(=O)N(c3cccc(C(F)(F)F)c3)C(=O)C12 (stereo not given)	-3.3	-6.5	32.8*	0.8
COc1ccc(C2(c3ccc(OC)cc3)NC(=O)N(CC(=O)Nc3ccccc3)C2=O)cc1	0.2	-4.1	-5.3	3.3
CC(C)Oc1ccc2ccccc2c1CNC[C@H]1O[C@@H](n2cnc(C(N)=O)n2)[C@H](O)[C@@H]1O	43.9*	-0.2	5.6	2.9
Cn1c(=O)n(CC(=O)Nc2ccc(F)cc2)c2ccccc21	3.0	-3.4	-3.1	-4.5
Cc1cccc(Sc2ccc([N+](=O)[O-])cc2[N+](=O)[O-])n1	28.0*	-7.7	-1.7	-2.1
COc1cc(C2C(C#N)=C(N)OC3=C2C(=O)CCC3)c([N+](=O)[O-])cc1OC (stereo not given)	-4.3	6.5	2.7	13.4*
CC(=O)Oc1ccc(C(=O)Nc2ccc(S(=O)(=O)N3CCOCC3)cc2)cc1	0.6	1.6	0.6	-4.5
CC1=[N+](C)c2c(ccc3cccnc23)C1(C)C	1.7	37.8*	-5.9	8.1
CCOc1ccc(NC(=O)CSc2nc(C3CC3)nc3ccccc23)cc1	2.7	-5.1	2.3	8.9
SMILES	UHRF1 binding	TDP2 absorb	MBD2 DNA inh	LEDGF integ inh
CC(C)OCCCNC(=S)NNC(=O)C(c1ccccc1)c1ccccc1	22.0*	0.6	2.5	-3.2
CCN(CC(=O)NCc1cccs1)S(=O)(=O)c1ccc([N+](=O)[O-])cc1	0.3	-7.3	-4.8	7.0
O=CN(c1ccccc1)c1ccc2ccccc2c1	-1.9	-3.2	-3.9	-0.1
CC(O)[C@H]1CNC(=O)C(=O)N1CCc1cc(C(F)(F)F)cc(C(F)(F)F)c1 (stereo not given in full)	0.1	-7.5	-2.4	-2.1
Cn1c(-c2ccc3c(c2)OCO3)cnc1NCc1ccccc1Cl	47.7*	-1.4	-7.3	-2.0
C[C@@H]1CN([C@@H](C)CO)C(=O)CCCn2nncc2CO[C@H]1CN(C)C(=O)Nc1cccc2ccccc12	24.2*	1.9	7.9	2.7
COc1ccc2c(c1OC)C(=O)OC2C1c2c(cc3c(c2OC)OCO3)CCN1C (stereo not given)	-0.4	-3.7	-3.2	2.6
O=[N+]([O-])c1ccc(/C=N/N=C/c2ccc([N+](=O)[O-])o2)o1	-2.7	2.6	-7.1	5.6
CCC[C@H]1[C@@H](OC(=O)NC(CC)CC)CC[C@@]23CCCN2C(=O)CCC[C@@H]13	78.3*	2.2	4.3	-0.5
CC(C)(C)OC(=O)C[C@H]1C/C=C\C[C@@H](CC(=O)N[C@H](CO)Cc2ccccc2)C(=O)NC[C@H](c2ccccc2)OC1=O	-8.1	-1.1	1.2	0.7
Cc1ccc(Nc2nnc(SC3CCOC3=O)s2)cc1 (stereo not given)	0.8	2.1	2.8	0.6
CCCCn1c(N)c(N(CCOC)C(=O)CSc2ccccc2C)c(=O)[nH]c1=O	-3.1	9.4	-5.1	8.7
CCC(C(=O)Nc1cnccn1)c1ccccc1 (stereo not given)	1.3	-2.7	4.1	-2.7
CN1CCN(c2nc3c(c(=O)n(C)c(=O)n3C)n2Cc2ccccc2F)CC1	60.0*	0.4	1.0	-4.2
O=C(c1ccc2nc(-c3ccco3)c(-c3ccco3)nc2c1)N1CCN(c2ncccn2)CC1	11.9	11.3	4.0	34.0*
O=C(CNS(=O)(=O)c1ccccc1)N1CCCC1	21.3*	5.0	12.9	6.8
CC(=O)Nc1cccc(-c2ccnc3c2CC(C(=O)NCc2ccc(N4CCN(C)CC4)cc2)O3)c1 (stereo not given)	4.3	-3.8	-1.4	4.8
O=C1CCCc2oc3c(c21)CCCC3	23.2*	-7.9	11.6	-5.6
CC1=NN(c2ccccc2)C(=O)C1N=Nc1cccc(O)c1 (stereo not given)	-1.7	0.4	-3.9	-0.1
CCN(CCn1cccn1)C(=O)c1cc(COc2cc(C)ccc2C)on1	30.7*	-4.1	-0.8	1.2
CCC(C)(C)n1nnnc1CN1CCN(c2ccc(OC)cc2)CC1	21.8*	-5.6	-0.6	0.5
COc1ccc(Nc2cccc3ccccc23)cc1	21.3*	-1.2	3.3	3.5
Cc1noc(C)c1COc1ccccc1C(=O)N1CCN(S(=O)(=O)c2ccccc2Br)CC1	-3.5	-6.4	-9.6	0.7
Cc1ccc(NC(=O)NNS(=O)(=O)c2ccc(Br)cc2)cc1	-0.1	3.9	-4.9	0.3
O=S(=O)(c1ccc2nc(N3CCN(c4ccccc4)CC3)ccc2c1)N1CCCCC1	21.7*	-3.9	2.1	-3.7
O=c1c2ccccc2ncn1Cc1ccc(Cl)c(Cl)c1	-1.8	-4.2	-1.5	-5.6
